This passage reports Activity results from ChEMBL document CHEMBL4819043, “1,3-Benzodioxole-based fibrate derivatives as potential hypolipidemic and hepatoprotective agents” (2021).

Calls of active or inactive are those of the source. The rule behind the calls is not given here.

The test system of assay [1] is Mus musculus. Put plainly: Hypolipidemic activity in KM mouse model of Triton WR 1339-induced hyperlipidemia assessed as reduction in serum TG level at 0.362 mmol/Kg, IG administered for 1 week and measured on day 7. The class given is functional, organism-based. As to conditions: time 1.0 weeks.
In assay [2] the test system is Mus musculus. Put plainly: Hypolipidemic activity in KM mouse model of Triton WR 1339-induced hyperlipidemia assessed as reduction in serum TC level at 0.362 mmol/Kg, IG administered for 1 week and measured on day 7. The format is functional, organism-based. The conditions noted are these: time 1.0 weeks.
Assay [3] relates to Mus musculus. Put plainly: Hypolipidemic activity in KM mouse model of Triton WR 1339-induced hyperlipidemia assessed as reduction in serum MDA level at 0.362 mmol/Kg, IG administered for 1 week and measured on day 7. The class given is functional, organism-based. As to conditions: time 1.0 weeks.
In assay [4] the test system is Mus musculus. Put plainly: Hypolipidemic activity in KM mouse model of Triton WR 1339-induced hyperlipidemia assessed as reduction in serum TG level at 0.121 mmol/Kg, IG administered for 1 week and measured on day 7 relative to control. The format is functional. Set-up: scale not given: the % may be the effect or the level left. As to conditions: time 1 weeks.
For assay [5], the system named is Mus musculus. As to the kind of experiment: Hypolipidemic activity in KM mouse model of Triton WR 1339-induced hyperlipidemia assessed as reduction in serum TG level at 0.362 mmol/Kg, IG administered for 1 week and measured on day 7 relative to control. The class given is functional. Details: scale not given: the % may be the effect or the level left. The conditions noted are these: time 1 weeks.

For assay [6], the system named is Mus musculus. Put plainly: Hypolipidemic activity in KM mouse model of Triton WR 1339-induced hyperlipidemia assessed as reduction in serum TG level at 1.086 mmol/Kg, IG administered for 1 week and measured on day 7 relative to control. The class given is functional. Details: scale not given: the % may be the effect or the level left. As to conditions: time 1 weeks.

Assay [7] deals with Mus musculus. Put plainly: Hypolipidemic activity in KM mouse model of Triton WR 1339-induced hyperlipidemia assessed as reduction in serum TC level at 0.121 mmol/Kg, IG administered for 1 week and measured on day 7 relative to control. The format is functional. Details: scale not given: the % may be the effect or the level left. The conditions noted are these: time 1 weeks.

Assay [8] deals with Mus musculus. As to the kind of experiment: Hypolipidemic activity in KM mouse model of Triton WR 1339-induced hyperlipidemia assessed as reduction in serum TC level at 0.362 mmol/Kg, IG administered for 1 week and measured on day 7 relative to control. The format is functional. Set-up: scale not given: the % may be the effect or the level left. The conditions noted are these: time 1 weeks.

Assay [9] has as its system Mus musculus. Put plainly: Hypolipidemic activity in KM mouse model of Triton WR 1339-induced hyperlipidemia assessed as reduction in serum TC level at 1.086 mmol/Kg, IG administered for 1 week and measured on day 7 relative to control. The format is functional. Set-up: scale not given: the % may be the effect or the level left. The conditions noted are these: time 1 weeks.

Assay [10] has as its system Mus musculus. As to the kind of experiment: Hypolipidemic activity in KM mouse model of Triton WR 1339-induced hyperlipidemia assessed as reduction in serum TG level administered IG for 1 week and measured on day 7. The format is functional, organism-based. The conditions noted are these: time 1.0 weeks.
In assay [11] the test system is Mus musculus. Put plainly: Hypolipidemic activity in KM mouse model of Triton WR 1339-induced hyperlipidemia assessed as reduction in serum TC level administered IG for 1 week and measured on day 7 relative to control. The class given is functional, organism-based. The conditions noted are these: time 1.0 weeks.
Assay [12] concerns Mus musculus. Put plainly: Hypolipidemic activity in mouse model of HFD-induced hyperlipidemia assessed as reduction in serum TG level at 67 mg/kg, IG. The format is functional, organism-based. The method, boiled down:
(§1)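 Mice with high-fat-diet-induced hyperlipidemia, given 67 or 13 mg/kg intragastrically. Serum was assayed for TC, TG, HDL-C and LDL-C, for SOD, GSH-PX and MDA, for IL-6 and TNF-α, and for AST and ALT. Values were compared with the model group. n = 12 per group; mean ± SEM.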

The subject of assay [13] is Mus musculus. Put plainly: Hypolipidemic activity in mouse model of HFD-induced hyperlipidemia assessed as reduction in serum LDL-C level at 67 mg/kg, IG. The class given is functional, organism-based. The essentials: as §1
Assay [14] deals with Mus musculus. Put plainly: Hypolipidemic activity in mouse model of HFD-induced hyperlipidemia assessed as reduction in serum TC level at 67 mg/kg, IG. The class given is functional, organism-based. The essentials:
as §1

The subject of assay [15] is Mus musculus. Put plainly: Antioxidant activity in mouse model of HFD-induced hyperlipidemia assessed as increase in SOD level at 67 mg/kg, IG. The class given is functional, organism-based. The essentials:
as §1

The test system of assay [16] is Mus musculus. As to the kind of experiment: Antioxidant activity in mouse model of HFD-induced hyperlipidemia assessed as increase in GSH-PX level at 67 mg/kg, IG. The format is functional, organism-based. The essentials: as §1
In assay [17] the test system is Mus musculus. Put plainly: Antioxidant activity in mouse model of HFD-induced hyperlipidemia assessed as decrease in MDA level at 67 mg/kg, IG. The format is functional, organism-based. The method, boiled down:
as §1

The test system of assay [18] is Mus musculus. As to the kind of experiment: Antiinflammatory activity against mouse model of HFD-induced hyperlipidemia assessed as decrease in TNF-alpha level at 67 mg/kg, IG. The class given is functional, organism-based. The method, boiled down: as §1
For assay [19], the system named is Mus musculus. Put plainly: Antiinflammatory activity against mouse model of HFD-induced hyperlipidemia assessed as decrease in IL-6 level at 67 mg/kg, IG. The format is functional, organism-based. The essentials: as §1
Assay [20] has as its system Mus musculus. Put plainly: Hepatoprotective activity against mouse model of HFD-induced hyperlipidemia assessed as decrease in AST level at 67 mg/kg, IG. The class given is functional, organism-based. The essentials:
as §1

Assay [21] has as its system Mus musculus. Put plainly: Hepatoprotective activity against mouse model of HFD-induced hyperlipidemia assessed as decrease in ALT level at 67 mg/kg, IG. The format is functional, organism-based. The essentials: as §1
The subject of assay [22] is Mus musculus. As to the kind of experiment: Hypolipidemic activity in mouse model of HFD-induced hyperlipidemia assessed as reduction in number of lipid droplets in liver at 67 mg/kg, IG by oil red-O staining based assay. The format is functional, organism-based. The essentials: (§2)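 Livers from mice with high-fat-diet-induced hyperlipidemia, dosed intragastrically at 67 or 13 mg/kg. Liver sections were stained for lipid (oil red O; Sudan III with hematoxylin, 100×), and relative hepatic lipid accumulation was quantified. Mean of six independent experiments ± SEM, compared with the model group.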

Assay [23] concerns Mus musculus. Put plainly: Upregulation of PPAR-alpha expression in mouse model of HFD-induced hyperlipidemia at 67 mg/kg, IG by Western blot analysis. The format is functional, organism-based. The method, boiled down:
(§3)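 Hepatic PPAR-α expression measured in liver tissue of mice with high-fat-diet-induced hyperlipidemia, dosed intragastrically at 67 or 13 mg/kg. Compared with the model group. n = 6; mean ± SEM.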

Assay [24] relates to Mus musculus. As to the kind of experiment: Hypolipidemic activity in mouse model of HFD-induced hyperlipidemia assessed as increase in serum HDL-C level at 67 mg/kg, IG relative to control. The format is functional. The essentials: as §1
In assay [25] the test system is Mus musculus. Put plainly: Hypolipidemic activity in mouse model of HFD-induced hyperlipidemia assessed as reduction in serum TG level at 13 mg/kg, IG. The format is functional, organism-based. The essentials: as §1
The subject of assay [26] is Mus musculus. Put plainly: Hypolipidemic activity in mouse model of HFD-induced hyperlipidemia assessed as reduction in serum LDL-C level at 13 mg/kg, IG. The format is functional, organism-based. The method, boiled down:
as §1

Assay [27] concerns Mus musculus. As to the kind of experiment: Hypolipidemic activity in mouse model of HFD-induced hyperlipidemia assessed as reduction in serum TC level at 13 mg/kg, IG. The format is functional, organism-based. The essentials:
as §1

Assay [28] deals with Mus musculus. As to the kind of experiment: Antioxidant activity in mouse model of HFD-induced hyperlipidemia assessed as increase in GSH-PX level at 13 mg/kg, IG. The format is functional, organism-based. The essentials: as §1
The test system of assay [29] is Mus musculus. As to the kind of experiment: Antioxidant activity in mouse model of HFD-induced hyperlipidemia assessed as decrease in MDA level at 13 mg/kg, IG. The class given is functional, organism-based. The method, boiled down: as §1
Assay [30] deals with Mus musculus. As to the kind of experiment: Hepatoprotective activity against mouse model of HFD-induced hyperlipidemia assessed as decrease in AST level at 13 mg/kg, IG. The class given is functional, organism-based. The method, boiled down: as §1
Assay [31] concerns Mus musculus. Put plainly: Hepatoprotective activity against mouse model of HFD-induced hyperlipidemia assessed as decrease in ALT level at 13 mg/kg, IG. The class given is functional, organism-based. The essentials:
as §1

Assay [32] has as its system Mus musculus. As to the kind of experiment: Hypolipidemic activity in mouse model of HFD-induced hyperlipidemia assessed as reduction in number of lipid droplets in liver at 13 mg/kg, IG by oil red-O staining based assay. The format is functional, organism-based. The essentials:
as §2

Assay [33] deals with Mus musculus. Put plainly: Upregulation of PPAR-alpha expression in mouse model of HFD-induced hyperlipidemia at 13 mg/kg, IG by Western blot analysis. The class given is functional, organism-based. The essentials: as §3
(In general: Immunoblotting shows a protein as a band on a membrane.)

Assay [34] relates to Mus musculus. As to the kind of experiment: Hypolipidemic activity in mouse model of HFD-induced hyperlipidemia assessed as increase in serum HDL-C level at 13 mg/kg, IG relative to control. The format is functional. The method, boiled down:
as §1

`O=C(O)CCCCCOc1ccc2c(c1)OCO2`: the outcome with Mus musculus [1] and in the assay on Mus musculus [2] was Active.

Consider `O=C(CCCOc1ccc2c(c1)OCO2)Oc1ccc2c(c1)OCO2`, for which the result with Mus musculus [1] and in the assay with Mus musculus [2] was Active.

On to `O=C(CCCCCOc1ccc2c(c1)OCO2)Oc1ccc2c(c1)OCO2`, for which the outcome in the assay on Mus musculus [1], in the assay with Mus musculus [2], in the assay with Mus musculus [3], with Mus musculus [12], in the assay on Mus musculus [13] and with Mus musculus [14] was Active. The result in the assay with Mus musculus [15], with Mus musculus [16], with Mus musculus [17], in the assay with Mus musculus [18], with Mus musculus [19] and with Mus musculus [20] was Active. Further, the result with Mus musculus [21], with Mus musculus [22] and with Mus musculus [23] was Active. Moreover, the Activity in the assay on Mus musculus [4] is on record as 10.4%; in the assay with Mus musculus [5] it was 68.8%; with Mus musculus [6], 74.1%; in the assay with Mus musculus [7], 14.3%; with Mus musculus [8], 67.3%; with Mus musculus [9] it was 70.1%. For the same compound, the Activity entry was “Dose-Dependent Effect” in the assay on Mus musculus [10], “Dose-Dependent Effect” with Mus musculus [11] and 15% with Mus musculus [24].

`CCOC(=O)CCCCCOc1ccc2c(c1)OCO2`: the result in the assay with Mus musculus [1] and in the assay with Mus musculus [2] was Active.

Turning to `CCOC(=O)CCCOc1ccc2c(c1)OCO2`, the result in the assay with Mus musculus [1] and with Mus musculus [2] was Active.

As for `O=C(CCCCOc1ccc2c(c1)OCO2)Oc1ccc2c(c1)OCO2`, the result in the assay with Mus musculus [1], in the assay on Mus musculus [2] and in the assay on Mus musculus [3] was Active.

On to `O=C(O)COc1ccc2c(c1)OCO2`, for which the result in the assay on Mus musculus [1] was Active.

Consider `O=C(O)CCCCOc1ccc2c(c1)OCO2`, for which the outcome with Mus musculus [1] and in the assay on Mus musculus [2] was Active.

With `CC(C)OC(=O)C(C)(C)Oc1ccc(C(=O)c2ccc(Cl)cc2)cc1` [FENOFIBRATE], the result in the assay on Mus musculus [25], in the assay with Mus musculus [26], in the assay on Mus musculus [28], in the assay with Mus musculus [32] and with Mus musculus [33] was Active. Also, the result in the assay with Mus musculus [27], in the assay on Mus musculus [29], in the assay with Mus musculus [30] and with Mus musculus [31] was inactive. Moreover, in the assay with Mus musculus [34], the Activity worked out at 20%.

Turning to `CCOC(=O)CCCCOc1ccc2c(c1)OCO2`, in the assay with Mus musculus [2], the result was Active.

With `CCOC(=O)COc1ccc2c(c1)OCO2`, the outcome in the assay on Mus musculus [2] was Active.

On to `O=C(COc1ccc2c(c1)OCO2)Oc1ccc2c(c1)OCO2`, for which the outcome with Mus musculus [1] and with Mus musculus [2] was Active.
